Experimental data as given in ChEMBL document CHEMBL1155099, “Natural products in parallel synthesis: triazole libraries of nonactic acid” (2008).
Calls of active or inactive are those of the source.

Assays:
Type in all cases: functional, organism-based
Candida albicans = assay: Antifungal activity against Candida albicans at 1 mM by almar blue dye reduction assay
Outline: (§1)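 Single-point primary screen at 1 mM using Alamar Blue dye reduction as the growth read-out.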

Cryptococcus neoformans = assay: Antifungal activity against Cryptococcus neoformans at 1 mM by almar blue dye reduction assay; outline: as §1
Saccharomyces cerevisiae = assay: Antifungal activity against Saccharomyces cerevisiae at 1 mM by almar blue dye reduction assay; outline: as §1
Bacillus subtilis = assay: Antibacterial activity against Bacillus subtilis at 1 mM by almar blue dye reduction assay; outline: as §1
Staphylococcus aureus = assay: Antibacterial activity against Staphylococcus aureus at 1 mM by almar blue dye reduction assay; outline: as §1
Bacillus cereus = assay: Antibacterial activity against Bacillus cereus at 1 mM by almar blue dye reduction assay; outline: as §1
Pseudomonas aeruginosa = assay: Antibacterial activity against Pseudomonas aeruginosa at 1 mM by almar blue dye reduction assay; outline: as §1
Bacillus anthracis = assay: Antibacterial activity against Bacillus anthracis at 1mM by almar blue dye reduction assay
Escherichia coli = assay: Antibacterial activity against Escherichia coli at 1 mM by almar blue dye reduction assay; outline: as §1

Measured: Activity

CCN(CC)C(=O)[C@H](C)C1CCC(C[C@@H](C)n2cc(C#CCNC(=O)OCc3ccccc3)nn2)O1 (single isomer, unassigned)
inactive: all assays above

C[C@H](C[C@@H]1CC[C@H]([C@@H](C)C(=O)N2CCN(CC3CCCO3)CC2)O1)n1cc(C#CCN(C)C)nn1 (stereo partly drawn)
inactive: all assays above

CC(C)NC(=O)[C@H](C)[C@H]1CC[C@@H](C[C@@H](C)n2cc(C#CCOc3ccccc3)nn2)O1
inactive: all assays above

C[C@H](CC1CCC([C@@H](C)C(=O)N2CCN(CC3CCCO3)CC2)O1)n1cc(C#CCCCC#N)nn1 (single isomer, unassigned)
inactive: all assays above

C[C@H](C[C@@H]1CC[C@H]([C@@H](C)C(=O)N2CCCC2)O1)n1cc(C#CCc2ccccc2)nn1
inactive: all assays above

CCN(CC)C(=O)[C@H](C)[C@H]1CC[C@@H](C[C@@H](C)n2cc(C#CCC(C)C)nn2)O1
inactive: all assays above

C[C@H](C[C@@H]1CC[C@H]([C@@H](C)C(=O)N2CCN(CC3CCCO3)CC2)O1)n1cc(C#CC2=CCCCC2)nn1 (stereo partly drawn)
inactive: all assays above

COc1ccc(OCC#Cc2cn([C@H](C)C[C@@H]3CC[C@H]([C@@H](C)C(=O)N4CCN(CC5CCCO5)CC4)O3)nn2)cc1 (stereo partly drawn)
inactive: all assays above

CC(C)NC(=O)[C@H](C)[C@H]1CC[C@@H](C[C@@H](C)n2cc(C#CCN(C)CCc3ccccc3)nn2)O1
inactive: all assays above

COc1cccc(OCC#Cc2cn([C@H](C)C[C@@H]3CC[C@H]([C@@H](C)C(=O)N4CCCC4)O3)nn2)c1OC
inactive: all assays above

CC(C)NC(=O)[C@H](C)[C@H]1CC[C@@H](C[C@@H](C)n2cc(C#CCc3ccccc3)nn2)O1
inactive: all assays above

CC(C)CC#Cc1cn([C@H](C)C[C@@H]2CC[C@H]([C@@H](C)C(=O)N(C)Cc3ccccc3)O2)nn1
inactive: all assays above

CC(C)CC#Cc1cn([C@H](C)C[C@@H]2CC[C@H]([C@@H](C)C(=O)NC(C)C)O2)nn1
inactive: all assays above

C[C@H](C[C@@H]1CC[C@H]([C@@H](C)C(=O)N2CCN(CC3CCCO3)CC2)O1)n1cc(C#CCN2CCN(c3ccccc3)CC2)nn1 (stereo partly drawn)
inactive: all assays above

C[C@H](C[C@@H]1CC[C@H]([C@@H](C)C(=O)N2CCN(CC3CCCO3)CC2)O1)n1cc(C#CCN2CCC(c3ccccc3)CC2)nn1 (stereo partly drawn)
inactive: all assays above

C[C@H](C[C@@H]1CC[C@H]([C@@H](C)C(=O)N2CCCC2)O1)n1cc(C#CCOc2cccc(-c3ccccc3)c2)nn1
inactive: all assays above

C[C@H](C[C@@H]1CC[C@H]([C@@H](C)C(=O)N(C)Cc2ccccc2)O1)n1cc(C#Cc2ccccc2)nn1
inactive: all assays above
